Legend:
Rattus norvegicus [1] = experiment: AUC (0 to infinity) in female Sprague-Dawley rat plasma treated with [14C]sunitinib at 15 mg/kg, po administered as single dose by LC/MS/MS analysis; assay type: ADME, organism-based; design: time infinity, dose 15 mg/kg, dosed compound name [14C]Sunitinib, route oral; details: in vivo
Outline: (§1)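 Single dose of [14C]sunitinib L-malate as free base, 50 µCi/kg. IV dose was 5 mg/kg by tail vein in 5 females. Oral dose was 15 mg/kg by gavage in 3 females and 3 males. Total radioactivity was by scintillation counting. […] Cmax was read from raw data, t½ by log-linear regression, AUC by linear trapezoidal rule.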

Rattus norvegicus [2] = experiment: Tmax in male Sprague-Dawley rat plasma treated with [14C]sunitinib at 15 mg/kg, po administered as single dose by LC/MS/MS analysis; assay type: ADME, organism-based; design: dose 15 mg/kg, dosed compound name [14C]Sunitinib, route oral; details: in vivo
Cynomolgus monkey [3] = experiment: Terminal half life in male cynomolgus monkey plasma treated with [14C]sunitinib at 6 mg/kg, po administered as single dose by LC/MS/MS analysis; assay type: ADME, organism-based, Macaca fascicularis; design: dose 6 mg/kg, dosed compound name [14C]Sunitinib, route oral; details: in vivo
Rattus norvegicus [4] = experiment: Apparent terminal half life in female Sprague-Dawley rat plasma treated with [14C]sunitinib at 5 mg/kg, iv administered as single dose by LC/MS/MS analysis; assay type: ADME, organism-based; design: dose 5 mg/kg, dosed compound name [14C]Sunitinib, route intravenous; details: in vivo; outline: as §1
[5] = Drug excretion in feces of human treated with [14C]sunitinib at 50 mg, po administered as single dose by liquid scintillation counting; details: in vivo
Cynomolgus monkey [6] = experiment: AUC (0 to infinity) in female cynomolgus monkey plasma treated with [14C]sunitinib at 6 mg/kg, po administered as single dose by LC/MS/MS analysis; assay type: ADME, organism-based, Macaca fascicularis; design: time infinity, dose 6 mg/kg, dosed compound name [14C]Sunitinib, route oral; details: in vivo
Outline: (§2)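 Cynomolgus monkeys of both sexes received one oral gavage of [14C]sunitinib L-malate at 6 mg/kg (37 µCi/kg). Femoral-vein blood was taken into heparin from 0.5 to 336 h. Plasma was kept cold and protected from light, then stored at -80 °C. Total radioactivity was by scintillation counting and sunitinib by methanol-extraction LC-MS-MS. Cmax was from raw data, t½ from the log-linear terminal slope, AUC(0-∞) by linear trapezoidal rule.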

[7] = Drug excretion in urine of female cynomolgus monkey treated with [14C]sunitinib at 6 mg/kg, po administered as single dose by liquid scintillation counting; assay type: ADME, organism-based, Macaca fascicularis; design: dose 6 mg/kg, dosed compound name [14C]Sunitinib, route oral; details: in vivo
Outline: (§3)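 Cynomolgus monkeys given one oral gavage dose of [14C]sunitinib L-malate, 6 mg/kg (37 µCi/kg). Urine collected at 0-4, 4-8 and 8-24 h, feces at 0-8 and 8-24 h, then both daily to 14 days; samples stored at -80 °C. Duplicate urine aliquots counted by liquid scintillation; homogenized feces combusted before counting.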

Rattus norvegicus [8] = experiment: Tmax in female Sprague-Dawley rat plasma treated with [14C]sunitinib at 15 mg/kg, po administered as single dose by LC/MS/MS analysis; assay type: ADME, organism-based; design: dose 15 mg/kg, dosed compound name [14C]Sunitinib, route oral; details: in vivo
Rattus norvegicus [9] = experiment: Cmax in female Sprague-Dawley rat plasma treated with [14C]sunitinib at 5 mg/kg, iv administered as single dose by LC/MS/MS analysis; assay type: ADME, organism-based; design: dose 5 mg/kg, dosed compound name [14C]Sunitinib, route intravenous; details: in vivo; outline: as §1
Homo sapiens [10] = experiment: Terminal half life in human plasma treated with [14C]sunitinib at 50 mg, po administered as single dose by LC/MS/MS analysis; assay type: ADME, organism-based; design: dosed compound name [14C]Sunitinib; details: in vivo
[11] = Drug excretion in urine of human treated with [14C]sunitinib at 50 mg, po administered as single dose by liquid scintillation counting; details: in vivo
Cynomolgus monkey [12] = experiment: Terminal half life in female cynomolgus monkey plasma treated with [14C]sunitinib at 6 mg/kg, po administered as single dose by LC/MS/MS analysis; assay type: ADME, organism-based, Macaca fascicularis; design: dose 6 mg/kg, dosed compound name [14C]Sunitinib, route oral; details: in vivo
[13] = Drug excretion in urine of female Sprague-Dawley rat treated with [14C]sunitinib at 15 mg/kg, po administered as single dose by liquid scintillation counting; assay type: ADME, organism-based; design: dose 15 mg/kg, dosed compound name [14C]Sunitinib, route oral; details: in vivo
Outline: (§4)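 Female and male rats given one oral gavage dose, 15 mg/kg free base equivalents (50 µCi/kg). Urine and feces collected on dry ice, protected from light, over 0-4, 4-8 and 8-24 h, then daily to 72 h. Urine aliquots counted by liquid scintillation; homogenized feces combusted in oxygen before counting. Counts 5 min, external quench correction.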

[14] = Drug excretion in feces of female Sprague-Dawley rat treated with [14C]sunitinib at 15 mg/kg, po administered as single dose by liquid scintillation counting; assay type: ADME, organism-based; design: dose 15 mg/kg, dosed compound name [14C]Sunitinib, route oral; details: in vivo; outline: as §4
[15] = Drug excretion in urine of male Sprague-Dawley rat treated with [14C]sunitinib at 15 mg/kg, po administered as single dose by liquid scintillation counting; assay type: ADME, organism-based; design: dose 15 mg/kg, dosed compound name [14C]Sunitinib, route oral; details: in vivo; outline: as §4
[16] = Drug excretion in feces of female Sprague-Dawley rat treated with [14C]sunitinib at 5 mg/kg, iv administered as single dose by liquid scintillation counting; assay type: ADME, organism-based; design: dose 5 mg/kg, dosed compound name [14C]Sunitinib, route intravenous; details: in vivo
Outline: (§5)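 Five female rats given a single tail-vein bolus of [14C]sunitinib L-malate, 5 mg/kg free base equivalents (50 µCi/kg). Urine and feces collected over 0-72 h into dry-ice cooled containers. Urine counted directly by liquid scintillation; feces homogenized and combusted in oxygen before counting. Expired air also monitored.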

Rattus norvegicus [17] = experiment: Apparent terminal half life in male Sprague-Dawley rat plasma treated with [14C]sunitinib at 15 mg/kg, po administered as single dose by LC/MS/MS analysis; assay type: ADME, organism-based; design: dose 15 mg/kg, dosed compound name [14C]Sunitinib, route oral; details: in vivo; outline: as §1
Homo sapiens [18] = experiment: Cmax in human plasma treated with [14C]sunitinib at 50 mg, po administered as single dose by LC/MS/MS analysis; assay type: ADME, organism-based; design: dose 50 mg, route oral, dosed compound name [14C]Sunitinib; details: in vivo
Outline: (§6)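 Open-label phase I study in 8 subjects given one 50 mg oral dose of [14C]sunitinib (100 µCi). Plasma total radioactivity was counted by scintillation on triplicate 0.25 mL aliquots. Sunitinib was quantified by LC-MS-MS. Noncompartmental analysis: Cmax read directly, terminal t½ = ln(2)/slope of the log-concentration regression, AUC by linear trapezoidal rule to the last detectable concentration.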

Rattus norvegicus [19] = experiment: Cmax in male Sprague-Dawley rat plasma treated with [14C]sunitinib at 15 mg/kg, po administered as single dose by LC/MS/MS analysis; assay type: ADME, organism-based; design: dose 15 mg/kg, dosed compound name [14C]Sunitinib, route oral; details: in vivo; outline: as §1
[20] = Drug excretion in urine of male cynomolgus monkey treated with [14C]sunitinib at 6 mg/kg, po administered as single dose by liquid scintillation counting; assay type: ADME, organism-based, Macaca fascicularis; design: dose 6 mg/kg, dosed compound name [14C]Sunitinib, route oral; details: in vivo; outline: as §3
Homo sapiens [21] = experiment: AUC (0 to infinity) in human plasma treated with [14C]sunitinib at 50 mg, po administered as single dose by LC/MS/MS analysis; assay type: ADME, organism-based; design: dose 50 mg, time infinity, route oral, dosed compound name [14C]Sunitinib; details: in vivo; outline: as §6
Rattus norvegicus [22] = experiment: AUC (0 to infinity) in male Sprague-Dawley rat plasma treated with [14C]sunitinib at 15 mg/kg, po administered as single dose by LC/MS/MS analysis; assay type: ADME, organism-based; design: time infinity, dose 15 mg/kg, dosed compound name [14C]Sunitinib, route oral; details: in vivo; outline: as §1
Cynomolgus monkey [23] = experiment: Tmax in male cynomolgus monkey plasma treated with [14C]sunitinib at 6 mg/kg, po administered as single dose by LC/MS/MS analysis; assay type: ADME, organism-based, Macaca fascicularis; design: dose 6 mg/kg, dosed compound name [14C]Sunitinib, route oral; details: in vivo
Cynomolgus monkey [24] = experiment: AUC (0 to infinity) in male cynomolgus monkey plasma treated with [14C]sunitinib at 6 mg/kg, po administered as single dose by LC/MS/MS analysis; assay type: ADME, organism-based, Macaca fascicularis; design: time infinity, dose 6 mg/kg, dosed compound name [14C]Sunitinib, route oral; details: in vivo; outline: as §2
Cynomolgus monkey [25] = experiment: Tmax in female cynomolgus monkey plasma treated with [14C]sunitinib at 6 mg/kg, po administered as single dose by LC/MS/MS analysis; assay type: ADME, organism-based, Macaca fascicularis; design: dose 6 mg/kg, dosed compound name [14C]Sunitinib, route oral; details: in vivo
Rattus norvegicus [26] = experiment: Tmax in female Sprague-Dawley rat plasma treated with [14C]sunitinib at 5 mg/kg, iv administered as single dose by LC/MS/MS analysis; assay type: ADME, organism-based; design: dose 5 mg/kg, dosed compound name [14C]Sunitinib, route intravenous; details: in vivo
Rattus norvegicus [27] = experiment: Apparent terminal half life in female Sprague-Dawley rat plasma treated with [14C]sunitinib at 15 mg/kg, po administered as single dose by LC/MS/MS analysis; assay type: ADME, organism-based; design: dose 15 mg/kg, dosed compound name [14C]Sunitinib, route oral; details: in vivo; outline: as §1
[28] = Retention time of compound by LC/MS/MS analysis; assay type: physicochemical; design: dosed compound name [14C]Sunitinib
Rattus norvegicus [29] = experiment: AUC (0 to infinity) in female Sprague-Dawley rat plasma treated with [14C]sunitinib at 5 mg/kg, iv administered as single dose by LC/MS/MS analysis; assay type: ADME, organism-based; design: time infinity, dose 5 mg/kg, dosed compound name [14C]Sunitinib, route intravenous; details: in vivo; outline: as §1
Rattus norvegicus [30] = experiment: Cmax in female Sprague-Dawley rat plasma treated with [14C]sunitinib at 15 mg/kg, po administered as single dose by LC/MS/MS analysis; assay type: ADME, organism-based; design: dose 15 mg/kg, dosed compound name [14C]Sunitinib, route oral; details: in vivo; outline: as §1
[31] = Drug excretion in urine of female Sprague-Dawley rat treated with [14C]sunitinib at 5 mg/kg, iv administered as single dose by liquid scintillation counting; assay type: ADME, organism-based; design: dose 5 mg/kg, dosed compound name [14C]Sunitinib, route intravenous; details: in vivo; outline: as §5
Cynomolgus monkey [32] = experiment: Cmax in male cynomolgus monkey plasma treated with [14C]sunitinib at 6 mg/kg, po administered as single dose by LC/MS/MS analysis; assay type: ADME, organism-based, Macaca fascicularis; design: dose 6 mg/kg, dosed compound name [14C]Sunitinib, route oral; details: in vivo; outline: as §2
Homo sapiens [33] = experiment: Tmax in human plasma treated with [14C]sunitinib at 50 mg, po administered as single dose by LC/MS/MS analysis; assay type: ADME, organism-based; design: dosed compound name [14C]Sunitinib; details: in vivo
[34] = Drug excretion in feces of male Sprague-Dawley rat treated with [14C]sunitinib at 15 mg/kg, po administered as single dose by liquid scintillation counting; assay type: ADME, organism-based; design: dose 15 mg/kg, dosed compound name [14C]Sunitinib, route oral; details: in vivo; outline: as §4
Cynomolgus monkey [35] = experiment: Cmax in female cynomolgus monkey plasma treated with [14C]sunitinib at 6 mg/kg, po administered as single dose by LC/MS/MS analysis; assay type: ADME, organism-based, Macaca fascicularis; design: dose 6 mg/kg, dosed compound name [14C]Sunitinib, route oral; details: in vivo; outline: as §2
[36] = Drug excretion in feces of female cynomolgus monkey treated with [14C]sunitinib at 6 mg/kg, po administered as single dose by liquid scintillation counting; assay type: ADME, organism-based, Macaca fascicularis; design: dose 6 mg/kg, dosed compound name [14C]Sunitinib, route oral; details: in vivo; outline: as §3
[37] = Drug excretion in feces of male cynomolgus monkey treated with [14C]sunitinib at 6 mg/kg, po administered as single dose by liquid scintillation counting; assay type: ADME, organism-based, Macaca fascicularis; design: dose 6 mg/kg, dosed compound name [14C]Sunitinib, route oral; details: in vivo; outline: as §3

CCNCCNC(=O)c1c(C)[nH]c(/C=C2\C(=O)Nc3ccc(F)cc32)c1C
AUC (Rattus norvegicus [1]): 37225 ng·h/mL
Tmax (Rattus norvegicus [2]): 6 h
beta t1/2 (Cynomolgus monkey [3]): 19 h
t1/2 lambda z (Rattus norvegicus [4]): 8.4 h
Compound recovery [5]: 25%
AUC (Cynomolgus monkey [6]): 1272 ng·h/mL
Compound recovery [7]: 1.4%
Tmax (Rattus norvegicus [8]): 7 h
Cmax (Rattus norvegicus [9]): 450 ng/mL
beta t1/2 (Homo sapiens [10]): 93.2 h
Compound recovery [11]: 6.9%
beta t1/2 (Cynomolgus monkey [12]): 19 h
Compound recovery [13]: 1.4%
Compound recovery [14]: 32.1%
Compound recovery [15]: 1.7%
Compound recovery [16]: 18.5%
t1/2 lambda z (Rattus norvegicus [17]): 7.1 h
Cmax (Homo sapiens [18]): 6.2 ng/mL
Cmax (Rattus norvegicus [19]): 4561 ng/mL
Compound recovery [20]: 1.1%
AUC (Homo sapiens [21]): 592.6 ng·h/mL
AUC (Rattus norvegicus [22]): 68854 ng·h/mL
Tmax (Cynomolgus monkey [23]): 8 h
AUC (Cynomolgus monkey [24]): 1383 ng·h/mL
Tmax (Cynomolgus monkey [25]): 7 h
Tmax (Rattus norvegicus [26]): 3 h
t1/2 lambda z (Rattus norvegicus [27]): 9 h
Retention_time [28]: 2.5 min
AUC (Rattus norvegicus [29]): 6724 ng·h/mL
Cmax (Rattus norvegicus [30]): 1412 ng/mL
Compound recovery [31]: 0.5%
Cmax (Cynomolgus monkey [32]): 67 ng/mL
Tmax (Homo sapiens [33]): 6.7 h
Compound recovery [34]: 21%
Cmax (Cynomolgus monkey [35]): 54 ng/mL

CCN(CC)CCNC(=O)c1c(C)[nH]c(/C=C2\C(=O)Nc3ccc(O)cc32)c1C
Compound recovery [14]: 3.5%
Compound recovery [16]: 6.1%
Compound recovery [36]: 5.9%
Compound recovery [37]: 6.3%
Compound recovery [34]: 4.3%

CCN(CC)CCNC(=O)c1c(C)[nH]c(CC2C(=O)Nc3ccc(F)cc32)c1C (stereo not given)
Compound recovery [5]: metabolite_not_detected
Compound recovery [36]: 1%
Compound recovery [37]: 1.5%

CCNCCNC(=O)c1c(C)[nH]c(C=C2C(=O)Nc3ccc(F)cc32)c1C (mixture of isomers)
Compound recovery [36]: 29.3%
Compound recovery [37]: 30.7%
